We go through nine compounds from ChEMBL document CHEMBL5046302, “Identification and Evaluation of Brominated Carbazoles as a Novel Antibiotic Adjuvant Scaffold in MRSA” (2022).

Holding throughout (format): functional
Experiment [1] has as its system Staphylococcus aureus. Briefly: Antibacterial activity against methicillin-resistant Staphylococcus aureus USA300 assessed as inhibition of bacterial growth after 18 hrs in presence of oxacillin by CLSI protocol based broth microdilution assay. Background: Dilution methods test growth across graded concentrations, often in twofold steps.
Experiment [2] concerns Staphylococcus aureus. Briefly: Antibacterial activity against methicillin-resistant Staphylococcus aureus USA100 assessed as inhibition of bacterial growth after 18 hrs in presence of oxacillin by CLSI protocol based broth microdilution assay.
Experiment [3] relates to Staphylococcus aureus. Description: Antibacterial activity against methicillin-resistant Staphylococcus aureus COL assessed as inhibition of bacterial growth after 18 hrs in presence of oxacillin by CLSI protocol based broth microdilution assay.
Experiment [4] relates to Staphylococcus aureus. Briefly: Antibacterial activity against methicillin-resistant Staphylococcus aureus ATCC 43300 assessed as inhibition of bacterial growth after 18 hrs by CLSI protocol based broth microdilution assay. An outline of the steps:
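Broth microdilution MIC of carbazole alone vs MRSA ATCC 43300, tested up to 200 μM.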

For experiment [5], the system named is Staphylococcus aureus. Description: Potentiation of oxacillin induced antibacterial activity against methicillin-resistant Staphylococcus aureus COL assessed as fold change in oxacillin MIC at 50 uM after 18 hrs by CLSI protocol based broth microdilution assay.
The subject of experiment [6] is Staphylococcus aureus. Briefly: Potentiation of oxacillin induced antibacterial activity against methicillin-resistant Staphylococcus aureus USA300 assessed as fold change in oxacillin MIC at 50 uM after 18 hrs by CLSI protocol based broth microdilution assay.
Experiment [7] deals with Staphylococcus aureus. Description: Potentiation of oxacillin induced antibacterial activity against methicillin-resistant Staphylococcus aureus USA 100 assessed as fold change in oxacillin MIC at 50 uM after 18 hrs by CLSI protocol based broth microdilution assay.
For experiment [8], the system named is Staphylococcus aureus. Description: Potentiation of oxacillin induced antibacterial activity against methicillin-resistant Staphylococcus aureus USA100 assessed as oxacillin MIC at 50 uM after 18 hrs by CLSI protocol based broth microdilution assay.
In experiment [9] the test system is Staphylococcus aureus. Briefly: Potentiation of oxacillin induced antibacterial activity against methicillin-resistant Staphylococcus aureus COL assessed as oxacillin MIC at 50 uM after 18 hrs by CLSI protocol based broth microdilution assay.
The subject of experiment [10] is Staphylococcus aureus. Briefly: Potentiation of oxacillin induced antibacterial activity against methicillin-resistant Staphylococcus aureus USA300 assessed as oxacillin MIC at 50 uM after 18 hrs by CLSI protocol based broth microdilution assay.
Experiment [11] concerns Staphylococcus aureus. Description: Potentiation of oxacillin induced antibacterial activity against methicillin-resistant Staphylococcus aureus ATCC 43300 assessed as oxacillin MIC at 50 uM after 18 hrs by CLSI protocol based broth microdilution assay.
For experiment [12], the system named is Staphylococcus aureus. Briefly: Potentiation of oxacillin induced antibacterial activity against methicillin-resistant Staphylococcus aureus ATCC 43300 assessed as fold change in oxacillin MIC at 50 uM after 18 hrs by CLSI protocol based broth microdilution assay.

A word on the MIC: it is the smallest concentration in the dilution series that meets the test's criterion for growth inhibition.

As to `CO[C@@]1(NC(=O)Cc2cccs2)C(=O)N2C(C(=O)O)=C(COC(N)=O)CS[C@@H]21` [CEFOXITIN], the MIC came to 32 µg/mL in the experiment on Staphylococcus aureus [1], 256 µg/mL in the experiment with Staphylococcus aureus [2], 256 µg/mL in the experiment on Staphylococcus aureus [3] and 64 µg/mL in the experiment with Staphylococcus aureus [4].

On to `Brc1ccc2[nH]c3ccccc3c2c1`, for which the “fold change (FC)” value is listed as 1 in the experiment with Staphylococcus aureus [5], 1 in the experiment with Staphylococcus aureus [6], 2 with Staphylococcus aureus [7] and 1 in the experiment with Staphylococcus aureus [12]. Besides, the minimum inhibitory concentration (MIC) in the experiment with Staphylococcus aureus [8] was 128 µg/mL; with Staphylococcus aureus [4] it was over 200 µM; with Staphylococcus aureus [9], 512 µg/mL; in the experiment on Staphylococcus aureus [10], 32 µg/mL; in the experiment with Staphylococcus aureus [11] it was 32 µg/mL.

Regarding `Clc1ccc2c(c1)[nH]c1ccccc12`, the “fold change (FC)” value is reported as 2 with Staphylococcus aureus [5], 1 with Staphylococcus aureus [6], 2 in the experiment with Staphylococcus aureus [7] and 2 with Staphylococcus aureus [12]. The MIC in the experiment with Staphylococcus aureus [8] is 128 µg/mL; with Staphylococcus aureus [4] it was over 200 µM; in the experiment on Staphylococcus aureus [9], 512 µg/mL; in the experiment with Staphylococcus aureus [10] it was 16 µg/mL; in the experiment with Staphylococcus aureus [11], 16 µg/mL.

For `COc1ccc2[nH]c3ccc(OC)cc3c2c1`, the “fold change (FC)” value in the experiment on Staphylococcus aureus [5] is 1; in the experiment on Staphylococcus aureus [6], over 1; with Staphylococcus aureus [7] it was 1; in the experiment on Staphylococcus aureus [12], 0.5. The MIC in the experiment on Staphylococcus aureus [8] is 256 µg/mL; with Staphylococcus aureus [4] it was over 200 µM; with Staphylococcus aureus [9], 512 µg/mL; in the experiment on Staphylococcus aureus [10], 64 µg/mL; in the experiment on Staphylococcus aureus [11], 64 µg/mL.

As to `Nc1ccc2[nH]c3ccc(N)cc3c2c1`, the “fold change (FC)” value in the experiment with Staphylococcus aureus [5], in the experiment on Staphylococcus aureus [6], in the experiment on Staphylococcus aureus [7] and with Staphylococcus aureus [12] was 1 in each case. The MIC with Staphylococcus aureus [8] was 256 µg/mL; in the experiment with Staphylococcus aureus [4], over 200 µM; in the experiment on Staphylococcus aureus [9], 512 µg/mL; in the experiment with Staphylococcus aureus [10] it was 16 µg/mL; with Staphylococcus aureus [11], 32 µg/mL.

`c1ccc2c(c1)[nH]c1ccccc12` [CARBAZOLE]: the “fold change (FC)” value with Staphylococcus aureus [5], with Staphylococcus aureus [6], with Staphylococcus aureus [7] and in the experiment with Staphylococcus aureus [12] was 1 each time. Also, the MIC with Staphylococcus aureus [8] was 256 µg/mL; in the experiment on Staphylococcus aureus [4], over 200 µM; with Staphylococcus aureus [9], 512 µg/mL; in the experiment with Staphylococcus aureus [10], 32 µg/mL; with Staphylococcus aureus [11], 32 µg/mL.

In the case of `Fc1ccc2[nH]c3ccccc3c2c1`, the “fold change (FC)” value in the experiment on Staphylococcus aureus [5] stood at 1; in the experiment with Staphylococcus aureus [6], 1; in the experiment on Staphylococcus aureus [7], 2; in the experiment with Staphylococcus aureus [12], 2. For the same compound, the MIC was 128 µg/mL with Staphylococcus aureus [8]; over 200 µM in the experiment with Staphylococcus aureus [4]; 512 µg/mL with Staphylococcus aureus [9]; 32 µg/mL in the experiment with Staphylococcus aureus [10]; 16 µg/mL with Staphylococcus aureus [11].

On to `Ic1ccc2[nH]c3ccccc3c2c1`, for which the “fold change (FC)” value in the experiment on Staphylococcus aureus [5] was 1; with Staphylococcus aureus [6], 2; with Staphylococcus aureus [7], 2; with Staphylococcus aureus [12], 2. Besides, the MIC in the experiment on Staphylococcus aureus [8] is 128 µg/mL; with Staphylococcus aureus [4], over 200 µM; with Staphylococcus aureus [9] it was 512 µg/mL; in the experiment with Staphylococcus aureus [10], 16 µg/mL; in the experiment on Staphylococcus aureus [11] it was 16 µg/mL.

As to `COc1cccc(OC)c1C(=O)N[C@@H]1C(=O)N2[C@@H]1SC(C)(C)[C@@H]2C(=O)O` [METHICILLIN], the MIC came out at 32 µg/mL in the experiment on Staphylococcus aureus [1], 512 µg/mL in the experiment with Staphylococcus aureus [2], 1020 µg/mL in the experiment with Staphylococcus aureus [3] and 4 µg/mL in the experiment with Staphylococcus aureus [4].
